Screening data deposited in PubChem by several laboratories.
The list is not random: actives were taken first. Their share in the collection is about 2%.
FLuc inh counter: Photinus pyralis luciferase inhibition counter-screen; P08659; ATPLite firefly luciferase biochemical luminescence, 10 min; inhibition, % at 10 µM; 200,000 tested, 1.5% active; AID 1006;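 active = inhibition above about 50% when tested at 10 µM, limit read from the data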
Target sequence (P08659 whole entry, looked up): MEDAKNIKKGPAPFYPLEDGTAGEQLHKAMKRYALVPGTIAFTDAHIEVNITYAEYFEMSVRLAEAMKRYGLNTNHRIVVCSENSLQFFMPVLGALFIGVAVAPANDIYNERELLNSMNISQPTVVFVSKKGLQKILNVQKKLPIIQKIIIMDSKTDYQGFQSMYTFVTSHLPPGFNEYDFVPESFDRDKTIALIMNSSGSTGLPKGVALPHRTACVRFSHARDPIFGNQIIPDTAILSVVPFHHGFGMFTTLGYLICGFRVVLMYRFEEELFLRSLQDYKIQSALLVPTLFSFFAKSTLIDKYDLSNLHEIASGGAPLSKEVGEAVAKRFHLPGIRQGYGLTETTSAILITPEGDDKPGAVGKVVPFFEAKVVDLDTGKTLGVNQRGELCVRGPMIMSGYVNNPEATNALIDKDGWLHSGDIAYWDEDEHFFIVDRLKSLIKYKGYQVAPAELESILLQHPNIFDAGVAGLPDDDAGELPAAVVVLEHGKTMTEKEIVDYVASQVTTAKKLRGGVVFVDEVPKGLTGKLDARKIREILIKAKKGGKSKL
HSP90 inh: HSP90 refolding inhibition in rabbit reticulocyte lysate; 290,000 tested, 0.91% active; luciferase refolding luminescence, 3 h; inhibition, % at 5.6 µM;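 active = inhibition above the screen-wide mean plus 3 SD, computed separately per campaign, cut at about 16% in these data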;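 also: inhibitors lower the luminescence because luciferase stays unfolded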
FLuc stim CS: firefly luciferase counter-screen for stimulation assays; P08659; ATPlite luciferase biochemical, luminescence, 10 min; 0 = ATP-free wells, 1 = DMSO control; activation factor at 10 µM; 200,000 tested, under 10 active;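 active = luciferase activation factor, scaled between plate controls, of at least 2 with compound at 10 µM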
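Assay system – cell-free luciferase reagent · Medium – PBS-based ATP solution · Dosing – test compounds dosed from 2 mM stocks in 100% DMSO · Timing – 10 min, room temperature · Technique – light output (luminescence) · Measure – luminescence gain marking luciferase activators · Controls – No-ATP low control, compound-free enzyme-plus-ATP high control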
PPC-1+TRAIL kill: compounds killing PPC-1 cancer cells with TRAIL present (potentiator screen, no TRAIL-free arm); AID 1443; cell killing (% activity), % at 4 µM or 5 µM; 220,000 tested, 0.41% active; PPC-1 cells + TRAIL, ATPLite viability luminescence;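 active = cell killing above 50% in the first pass at 4 µM, then a duplicate retest at 5 µM averaging 50% or more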
TRAIL sens C8: caspase-8 TRAIL sensitization; NB7+C8 cells + TRAIL, ATPlite viability luminescence; inhibition (viability loss, TRAIL sensitization), % at 10 µM; 360,000 tested, 1% active; AID 624354;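 active = compounds causing at least 50% loss of cell viability in the single-dose screen, relative to plate controls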
Numbers stand for hits.

Screening CCCCCCCCCOc1ccc2[nH]cc(CCN)c2c1 returned FLuc inh counter inactive, HSP90 inh inactive, FLuc stim CS inactive and PPC-1+TRAIL kill 61.0.
C=C1C(=O)OC2CC(C)C3C=CC(=O)C3(C)C(O)C12 (stereo unspecified) was read as TRAIL sens C8 85.6.
For CC(=O)OC(C)(C)/C=C/C(=O)[C@](C)(O)C1[C@H](O)C[C@@]2(C)C3CC=C4C(C[C@H](O)C(=O)C4(C)C)[C@]3(C)C(=O)C[C@]12C (stereo partly specified) the results were TRAIL sens C8 inactive.
Screening CC1=CC2OC3CC4OC(=O)C=CC=CC(=O)OCCC(C)C(O)C(=O)OCC2(CC1)C4(C)C31CO1 (stereo unspecified) returned TRAIL sens C8 56.3.
Screening O=C(c1ccccc1)C(CN1CCCC1)c1ccccc1 (stereo unspecified) returned FLuc inh counter inactive, HSP90 inh inactive, FLuc stim CS inactive, PPC-1+TRAIL kill 57.4 and TRAIL sens C8 inactive.
`CCCNC(=O)N1CCC2(CC1)OCCO2` gave FLuc inh counter inactive, HSP90 inh inactive, FLuc stim CS inactive, PPC-1+TRAIL kill inactive and TRAIL sens C8 inactive.
Screening C=C1C(=O)O[C@@H]2C[C@@H](C)[C@@H]3C=CC(=O)[C@@]3(C)[C@@H](OC(=O)CC(=O)O[C@H]3[C@@H]4C(=C)C(=O)O[C@@H]4C[C@@H](C)[C@@H]4C=CC(=O)[C@]43C)[C@H]12 returned PPC-1+TRAIL kill inactive and TRAIL sens C8 94.5.
Screening CCCC(=O)N(C)C1=Nc2ccc(Cl)cc2C(c2ccccc2)=[N+]([O-])C1 returned HSP90 inh inactive, PPC-1+TRAIL kill inactive and TRAIL sens C8 inactive.
For CCN(CCCl)c1cc(CN(C)C)cc(NC(=O)c2ccc(C(=O)Nc3cc(CN(C)C)cc(N(CC)CCCl)c3)cc2)c1 the results were TRAIL sens C8 94.6.
Screening CCC(CC)NC1CCCCC1OC (stereo unspecified) returned FLuc inh counter inactive, HSP90 inh inactive, FLuc stim CS inactive, PPC-1+TRAIL kill inactive and TRAIL sens C8 inactive.
Screening CCN(CC)C(=O)c1ccc(NC(=O)c2cccc(C(F)(F)F)c2)cc1 returned FLuc inh counter inactive, HSP90 inh inactive, FLuc stim CS inactive, PPC-1+TRAIL kill inactive and TRAIL sens C8 inactive.
Screening COc1ccc2c(c1O)-c1c(OC)c(OC)cc3c1[C@H](C2)N(C)CC3 returned TRAIL sens C8 inactive.
`CC(=O)Nc1ccccc1C(=O)OCC(=O)c1ccc2c(c1)OCCO2` gave FLuc inh counter 82, HSP90 inh inactive, FLuc stim CS inactive, PPC-1+TRAIL kill inactive and TRAIL sens C8 inactive.
C[n+]1c(-c2ccccc2)cc(-c2ccc(Cl)cc2)cc1-c1ccccc1 was read as FLuc inh counter inactive, HSP90 inh inactive, FLuc stim CS inactive, PPC-1+TRAIL kill inactive and TRAIL sens C8 inactive.
For CC1CC2(C)C(CCC3C2CCC2(C)C(OP(=O)(N4CC4)N4CC4)CCC32)CC1=O (stereo unspecified) the results were TRAIL sens C8 inactive.
CC(=O)O[C@H]1C[C@@H]2OC3C=C(C)CCC3(C)[C@@]1(C)[C@@]21CO1 (stereo partly specified) was read as TRAIL sens C8 inactive.
CCc1ccc(N2C(=O)NC(=O)/C(=C\c3cccn3CCOc3ccc(C(C)C)cc3)C2=O)cc1 was read as FLuc inh counter inactive, HSP90 inh 31.0, FLuc stim CS inactive, PPC-1+TRAIL kill inactive and TRAIL sens C8 inactive.
Screening CCC1(C)CN(S(=O)(=O)OCC(Cl)(Cl)Cl)C(=O)N1 (stereo unspecified) returned HSP90 inh inactive and TRAIL sens C8 inactive.
Screening O=C1NCN(c2ccccc2)C12CCN(C(c1cc3ccccc3o1)c1nnnn1-c1ccc3c(c1)OCCO3)CC2 (stereo unspecified) returned TRAIL sens C8 inactive.
Screening CC(O)C1C=CC=CC(=O)OC2CC3OC4C5OC5(C)C(O)CC4(COC(=O)C(O)C(C)CCO1)C2(C)C31CO1 (stereo unspecified) returned TRAIL sens C8 62.0.
For C[C@]12N[C@H](Cc3ccccc31)c1ccccc12 the results were TRAIL sens C8 inactive.
CC1CCOC(=O)C=CC=CC(=O)OC2CC3OC4C5OC5(C)C(O)CC4(COC(=O)C1O)C2(C)C31CO1 (stereo unspecified) was read as TRAIL sens C8 69.0.
Screening CCN1/C(=C/C=C/C2=[N+](CC)c3ccccc3C2(C)C)C(C)(C)c2ccccc21 returned TRAIL sens C8 70.6.
`COC(=O)C1=C(C(=O)OC)SC2(S1)C(C(=O)OC)=C(C(=O)OC)Sc1c2ssc1=O` gave TRAIL sens C8 51.2.
Screening CCOC(=O)[C@]12Cc3cc(Cl)ccc3[C@H]1N(Cc1ccccc1)C(=O)c1cc(OC)ccc12 returned TRAIL sens C8 89.
For COC(=O)C1CN(C#N)N(c2ccc(Cl)cc2)C12c1ccccc1-c1ccccc12 (stereo unspecified) the results were FLuc inh counter inactive, HSP90 inh inactive, FLuc stim CS inactive, PPC-1+TRAIL kill inactive and TRAIL sens C8 91.3.
Cc1nn(C2CCOC(C)(C)C2)c2c1C(c1ccc3c(c1)OCO3)SCC(=O)N2 (stereo unspecified) was read as FLuc inh counter inactive, HSP90 inh inactive, FLuc stim CS inactive, PPC-1+TRAIL kill inactive and TRAIL sens C8 inactive.
For CN1/C(=C\C=C\C2=[N+](C)c3ccc4ccccc4c3C2(C)C)C(C)(C)c2ccccc21 the results were FLuc inh counter inactive, HSP90 inh inactive, FLuc stim CS inactive and PPC-1+TRAIL kill 65.8.
Screening C(CCc1nn[nH]n1)CCc1nn[nH]n1 returned FLuc inh counter inactive, HSP90 inh inactive, FLuc stim CS inactive, PPC-1+TRAIL kill inactive and TRAIL sens C8 inactive.
`COc1ccc2[nH]cc(CCN)c2c1` gave FLuc inh counter inactive, HSP90 inh inactive, FLuc stim CS inactive, PPC-1+TRAIL kill inactive and TRAIL sens C8 inactive.
Screening COC1CC2C=C(C)C=CC=CC(=O)NC(c3ccccc3)CC=CCCC(O)CC(=O)C2=C1O (stereo unspecified) returned TRAIL sens C8 96.7.
Screening c1ccc(CN2CCN(Cc3ccc4ccccc4c3)CC2)cc1 returned HSP90 inh 16.9 and TRAIL sens C8 inactive.
`Clc1cccc(N2Cc3cc(-c4ccccc4)ccc3-n3nncc3C2)c1` gave TRAIL sens C8 inactive.
For CC[C@H](C)[C@@H]1NC(=O)CNC(=O)c2csc(n2)[C@H](C(C)(C)O)OC(=O)C(C)(C)[C@H](CCCC(C)(Cl)Cl)OC(=O)c2csc1n2 the results were TRAIL sens C8 49.7.
CCCN1CCc2cccc3c2[C@H]1Cc1ccc(O)c(O)c1-3 was read as TRAIL sens C8 46.2.
For CC1CCC/C=C/C2CC(O)CC2C(O)/C=C/C(=O)O1 (stereo unspecified) the results were FLuc inh counter inactive, HSP90 inh inactive, FLuc stim CS inactive, PPC-1+TRAIL kill 57.1 and TRAIL sens C8 inactive.
`CCOC(=O)[C@]12Cc3cc4ccccc4cc3[C@H]1N(Cc1ccccc1)C(=O)c1ccccc12` gave TRAIL sens C8 67.
